According to the EternaBench riboswitch data:

What was measured:
MS2 coat protein [1] = experiment: apparent Kd, MS2 coat protein; higher = weaker binding; RNA-MaP array; theophylline 2 mM where present
In short: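 Each design was made on Illumina sequencing-chip clusters by stalled E. coli RNA polymerase and titrated with SNAP-549-labelled MS2 coat protein from 0.7 or 1.5 nM, doubling to 3 µM, in the absence and then the presence of constant ligand. The buffer was 100 mM Tris-HCl pH 7.5, 80 mM KCl, 4 mM MgCl2, BSA, DTT, yeast tRNA and Tween-20. The apparent Kd is the median of filtered per-cluster fits of binding curves, with green signal normalised to red-channel RNA signal and control-cluster median Fmax.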

MS2 coat protein [2] = experiment: apparent Kd, MS2 coat protein; higher = weaker binding; RNA-MaP array
In short: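 For each design, the apparent Kd is the median of binding-curve fits across its clusters. Designs measured on fewer than 10 clusters were dropped. The RNAs were transcribed from sequenced DNA templates on an Illumina sequencing chip and incubated at room temperature, with or without input ligand, with fluorescently labeled MS2 coat protein at 1.5 nM to 3 μM.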

[3] = designed as: OFF switch for theophylline, no ligand
[4] = ligand present: theophylline, designed as: OFF switch for theophylline
[5] = designed as: ON switch for theophylline, no ligand
[6] = ligand present: theophylline, designed as: ON switch for theophylline
[7] = designed as: ON switch for flavin mononucleotide, no ligand
[8] = ligand present: flavin mononucleotide, designed as: ON switch for flavin mononucleotide
[9] = designed as: OFF switch for flavin mononucleotide, no ligand
[10] = ligand present: flavin mononucleotide, designed as: OFF switch for flavin mononucleotide

GCUGGGUGCGCAAGGACCUGGCGUUGCGAUACCAGCACGGUAACGUGCCCUUGGCAGCGCACAUGAGGAUCACCCAUGUGGUGUU
apparent Kd (MS2 coat protein [1]; [3]): 276 nM
apparent Kd (MS2 coat protein [1]; [4]): 310 nM

UUAGAUAUGACGGAUACCAGCGUGUUGUAGAACAUGAGGAUCACCCAUGUAGUGAUCAUGCGCCCUUGGCAGCUGGUAUGUUUGG
apparent Kd (MS2 coat protein [1]; [5]): 262 nM
apparent Kd (MS2 coat protein [1]; [6]): 829 nM

AUAUGAUCAUGGGAUACCAGAAAUGGUAUUCCUUUAUUUCUUACAUGAGGAUCACCCAUGUUCCCUUGGCAGCUUAUGAUCAUAU
apparent Kd (MS2 coat protein [1]; [3]): 75 nM
apparent Kd (MS2 coat protein [1]; [4]): 282 nM

ACUAGUUGUGCAGAUACCAGACAUGAGGAUCACCCAUGUUUGGGUUGUUCGCAACUUCCUGUCCCUUGGCAGCUGUACAUCUAGA
apparent Kd (MS2 coat protein [1]; [3]): 24.9 nM
apparent Kd (MS2 coat protein [1]; [4]): 138 nM

CGCACAGAGAAUGAUACCAGCGAGGAAGCGACAUGAGGAUCACCCAUGUGCGAAUGAUCCCGCCCUUGGCAGCGUAAGUGAUCCC
apparent Kd (MS2 coat protein [1]; [5]): 111 nM
apparent Kd (MS2 coat protein [1]; [6]): 71.3 nM

CCACACAUGAGGAUCACCCAUGUAAUUGAUACCAGAUUUAAAUGAGUCCCUUGGCAGCAGUGAGCUAGAGUUGUCGUAUAUAUGG
apparent Kd (MS2 coat protein [1]; [5]): 17 nM
apparent Kd (MS2 coat protein [1]; [6]): 18.9 nM

AUGUCGUUGAAUAUAGCGGCUUGGUGUGAUACCAGAAUGAUCAAAUUCCCUUGGCAGCAUUACAUGAGGAUCACCCAUGUUUAGG
apparent Kd (MS2 coat protein [1]; [5]): 23.7 nM
apparent Kd (MS2 coat protein [1]; [6]): 22.9 nM

AUAUCCUCAACAGGAUAUACACGUGACUAAAUGGUAGAAGGGUUAGCAGACGACAUGAGGAUCACCCAUGUUUAGGAUAAAGCG
apparent Kd (MS2 coat protein [2]; [7]): 10.7 nM
apparent Kd (MS2 coat protein [2]; [8]): 9.66 nM

CAAUAUUUCCAGAAGGGCAAGCUAACACCAACUGCAGGAUAUGGUUUCAUACAACAUGAGGAUCACCCAUGUGGCACAGGUUCC
apparent Kd (MS2 coat protein [2]; [7]): 18.6 nM
apparent Kd (MS2 coat protein [2]; [8]): 17.2 nM

AAGACGAAGAAGAAGGGCAUACAUGAGGAUCACCCAUGUGAAAAUGUGCUGAAAGAACAUAAAUUGCAGGAUAUUCACACAAGU
apparent Kd (MS2 coat protein [2]; [7]): 11.2 nM
apparent Kd (MS2 coat protein [2]; [8]): 6.42 nM

AUCGGUAAAACUCAGGAUAUAGAAAUAGACACAUGAGGAUCACCCAUGUUAACUACACAAAGAAUCUAGAAGGGAGCAGGUGUCUA
apparent Kd (MS2 coat protein [2]; [7]): 78.2 nM
apparent Kd (MS2 coat protein [2]; [8]): 44.9 nM

CCAAACACUGGAGGAUAUGCAAGAACAUGAGGAUCACCCAUGUAGUAACGAUAAAGAAAACAAGCGCAGAAGGCCACAUCUCUA
apparent Kd (MS2 coat protein [2]; [7]): 14.2 nM
apparent Kd (MS2 coat protein [2]; [8]): 6.49 nM

UUGCUCUCUUCGGCCGCCACUACACGCGAGUUGACGACUGGCGGACAUGAGGAUCACCCAUGUCAUAGGACCGGGAAUCACGCUG
apparent Kd (MS2 coat protein [2]; designed as: ON switch for tryptophan, no ligand): 13.4 nM
apparent Kd (MS2 coat protein [2]; ligand present: tryptophan, designed as: ON switch for tryptophan): 13.8 nM

AUACCAUCCCAAGGAUAUGUUACCUAGACAUGAGGAUCACCCAUGUGAGAUUAGAGCUGUCGCGUACAGAAGGUGGUGAUGACA
apparent Kd (MS2 coat protein [2]; [9]): 25.3 nM
apparent Kd (MS2 coat protein [2]; [10]): 28.1 nM

UAGAGCCAGUCGGCCGCCACUCUCCAUAUGUGAGCCUUUAAGUUCUACAUGAGGAUCACCCAUGUGAGGACCGGGACCGAAUCUA
apparent Kd (MS2 coat protein [2]; designed as: OFF switch for tryptophan, no ligand): 60.3 nM
apparent Kd (MS2 coat protein [2]; ligand present: tryptophan, designed as: OFF switch for tryptophan): 80.7 nM

GUACCACUCAAGAAGGACCUAGUUCACUAACCUGUGACAUGAGGAUCACCCAUGUGGCUAUUGCGGUAGGAUAUUGAAGACCGG
apparent Kd (MS2 coat protein [2]; [7]): 157 nM
apparent Kd (MS2 coat protein [2]; [8]): 69.1 nM

GGACAUGAGGAUCACCCAUGUGGGAUCCACUACGGUCACGCUAGAAGGGAUGUGGGUGGCCGAUAUCAGGAUAUAGCAGUUUAG
apparent Kd (MS2 coat protein [2]; [9]): 381 nM
apparent Kd (MS2 coat protein [2]; [10]): 189 nM

AAUGCGAGACUAGGAUAUUGCAUUCAACUCGUGCAAGAAGGAGUCGUUUCAUACAUGAGGAUCACCCAUGUCCAUAUUUCUCAA
apparent Kd (MS2 coat protein [2]; [7]): 14.5 nM
apparent Kd (MS2 coat protein [2]; [8]): 7.44 nM

CUCAGGCUGCGAGGAUAUCCGUCGAAUCAAACAGGAGAAGGCGCAUACAUGAGGAUCACCCAUGUGCUGACUUGUCCGUGAAUC
apparent Kd (MS2 coat protein [2]; [9]): 5.46 nM
apparent Kd (MS2 coat protein [2]; [10]): 6.37 nM

AUAUGUUGAGGAUAUACAUGAGGAUCACCCAUGUAAUAUGAACGGAAUGAUUUAAGGAGUAGAAGGCAACACCA
apparent Kd (MS2 coat protein [2]; [9]): 12.8 nM
apparent Kd (MS2 coat protein [2]; [10]): 24.4 nM

GAGAGAUAAGGAUAUCCACAACGGGACAUGAGGAUCACCCAUGUACCCUCAUUCCUCGCAGGAGAAGGUAUCAUGU
apparent Kd (MS2 coat protein [2]; [9]): 22.4 nM
apparent Kd (MS2 coat protein [2]; [10]): 44.3 nM

UGGUCGCAGUGAGGAUAUCCAGUCUAGGCACACGGAGAAGGCACGCGACAUGAGGAUCACCCAUGUAGACGAUAUGCUCCAGGU
apparent Kd (MS2 coat protein [2]; [9]): 22.1 nM
apparent Kd (MS2 coat protein [2]; [10]): 31.3 nM

UGUGGAACGGAAGGAUAUGGUCACCGAUGGUCUCCAGAAGGUCCGGGUGACCGAACAAUACAUGAGGAUCACCCAUGUAGCAAA
apparent Kd (MS2 coat protein [2]; [9]): 7 nM
apparent Kd (MS2 coat protein [2]; [10]): 6.84 nM

CGAGUGUGAGGAUAUCAGUUCAAUAGGGCUACGCCGUGUCGUGAGAAGGCACAUGAGGAUCACCCAUGUAAUAA
apparent Kd (MS2 coat protein [2]; [9]): 58.3 nM
apparent Kd (MS2 coat protein [2]; [10]): 122 nM

AAAGGCGUAGGAUAUACAUGAGGAUCACCCAUGUAUCACAAUAACGAGGAAUGAAAGUGUAGAAGGACGAUAAC
apparent Kd (MS2 coat protein [2]; [9]): 7.48 nM
apparent Kd (MS2 coat protein [2]; [10]): 6.8 nM
